Laboratory results from ChEMBL document CHEMBL4732025, “Assessment of the rules related to gaining activity against Gram-negative bacteria” (RSC Med Chem, 2021).

Experiments:
Escherichia coli [1] = experiment: Antimicrobial activity against Escherichia coli harboring deltaACRB mutant assessed as growth inhibition at 100 uM relative to control; type: functional
Method in brief: (§1)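 E. coli K12 wild-type and its ΔtolC and ΔacrB efflux mutants were used. Percentage growth inhibition was taken at 100 μM, or at 25 or 50 μM where compound solubility limited the top concentration, when no MIC could be determined.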

Escherichia coli [2] = experiment: Antimicrobial activity against Escherichia coli BL21 (DE3) assessed as growth inhibition at 100 uM relative to control; type: functional
Method in brief: (§2)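 Broth growth assay with E. coli BL21(DE3)omp8 (porin-[…]), E. coli D22 or S. aureus Newman. Percent growth inhibition was measured at 100 μM, or at a lower concentration where compound solubility limited it, whenever no MIC could be determined.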

Escherichia coli [3] = experiment: Antimicrobial activity against Escherichia coli K-12 mutant assessed as growth inhibition at 100 uM relative to control; type: functional; method in brief: as §1
[4] = Octanol/water partition co-efficient, log P of compound; type: physicochemical
Method in brief: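 Log P(o/w) calculated in silico, not measured.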

Staphylococcus aureus [5] = experiment: Antimicrobial activity against Staphylococcus aureus subsp. aureus str. Newman assessed as growth inhibition at 100 uM relative to control; type: functional; method in brief: as §2
Escherichia coli [6] = experiment: Antimicrobial activity against Escherichia coli D22 assessed as growth inhibition at 100 uM relative to control; type: functional; method in brief: as §2
Escherichia coli [7] = experiment: Antimicrobial activity against Escherichia coli harboring delta tolC mutant assessed as growth inhibition at 100 uM relative to control; type: functional; method in brief: as §1
HepG2 [8] = experiment: Cytotoxicity against human HepG2 cells at 50 uM after 72 hrs by MTT assay; type: functional
Escherichia coli [9] = experiment: Antimicrobial activity against Escherichia coli harboring delta tolC mutant assessed as growth inhibition at 50 uM relative to control; type: functional; method in brief: as §1
Escherichia coli [10] = experiment: Antimicrobial activity against Escherichia coli harboring deltaACRB mutant assessed as growth inhibition at 25 uM relative to control; type: functional; method in brief: as §1
[11] = Inhibition of IspE in Plasmodium falciparum incubated for 30 mins by microplate reader assay
Method in brief: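 P. falciparum IspE with C-terminal His6, expressed in E. coli XL1 and purified by Ni2+ chelating chromatography and then G-25 gel filtration. Coupled PK/LDH assay with 1.0 mM CDP-ME in 100 mM Tris-HCl pH 7.6 plus MgCl2, KCl, DTT, NADH, PEP, ATP, PK and LDH. Compound added from DMSO. Read photometrically at room temperature for 30 min.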

Staphylococcus aureus [12] = experiment: Antimicrobial activity against Staphylococcus aureus subsp. aureus str. Newman assessed as growth inhibition at 25 uM relative to control; type: functional; method in brief: as §2
[13] = Inhibition of PK/LDH (unknown origin)
Method in brief: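 Counter-screen of the auxiliary enzymes: 1 mM ADP, 2 mM PEP, 1 mM NADH, PK and LDH (0.05 U/mL each), 10 mM MgCl2, 200 mM KCl, 10 mM DTT in 100 mM Tris-HCl pH 7.6. Compound added from DMSO. NADH decrease monitored photometrically at room temperature for 30 min.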

HepG2 [14] = experiment: Cytotoxicity against human HepG2 cells at 25 uM after 72 hrs by MTT assay; type: functional
Escherichia coli [15] = experiment: Antimicrobial activity against Escherichia coli D22 assessed as growth inhibition at 25 uM relative to control; type: functional; method in brief: as §2
Plasmodium falciparum = experiment: Antiplasmodial activity against Plasmodium falciparum NF54 infected in human erythrocyte assessed as reduction in [3H]hypoxanthine incorporation incubated for 24 hrs by beta liquid scintillation counter analysis; type: functional
Method in brief: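 Compounds (DMSO stocks) were titrated in duplicate over a 64-fold range at 1.25% haematocrit and 0.3% parasitaemia for 48 h. [3H]hypoxanthine (0.25 μCi/well) was then added for 24 h and incorporation counted by scintillation. Results are % of untreated control, with IC50 by linear interpolation.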

[16] = target: T1, 4-diphosphocytidyl-2-C-methyl-D-erythritol kinase (Escherichia coli (strain K12), UniProt P62615); experiment: Inhibition of IspE expressed in Escherichia coli incubated for 30 mins by microplate reader assay
T1 sequence (P62615 whole entry): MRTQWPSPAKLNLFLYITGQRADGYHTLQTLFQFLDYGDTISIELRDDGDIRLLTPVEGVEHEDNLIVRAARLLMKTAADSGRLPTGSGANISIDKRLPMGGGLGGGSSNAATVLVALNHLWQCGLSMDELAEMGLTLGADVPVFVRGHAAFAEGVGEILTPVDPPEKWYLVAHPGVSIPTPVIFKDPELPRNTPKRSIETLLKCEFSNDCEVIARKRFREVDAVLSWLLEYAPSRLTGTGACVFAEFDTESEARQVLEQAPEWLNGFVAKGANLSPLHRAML

Escherichia coli [17] = experiment: Antimicrobial activity against Escherichia coli harboring delta tolC mutant assessed as growth inhibition at 25 uM relative to control; type: functional; method in brief: as §1
Escherichia coli [18] = experiment: Antimicrobial activity against Escherichia coli BL21 (DE3) assessed as growth inhibition at 25 uM relative to control; type: functional; method in brief: as §2
Escherichia coli [19] = experiment: Antimicrobial activity against Escherichia coli K-12 mutant assessed as growth inhibition at 100 uM in presence of polymyxin B nonapeptide relative to control; type: functional
HepG2 [20] = experiment: Cytotoxicity against human HepG2 cells at 100 uM after 72 hrs by MTT assay; type: functional
Escherichia coli [21] = experiment: Antimicrobial activity against Escherichia coli BL21 (DE3) assessed as growth inhibition at 50 uM relative to control; type: functional; method in brief: as §2
Escherichia coli [22] = experiment: Antimicrobial activity against Escherichia coli harboring deltaACRB mutant assessed as growth inhibition at 50 uM relative to control; type: functional; method in brief: as §1
Escherichia coli [23] = experiment: Antimicrobial activity against Escherichia coli D22 assessed as growth inhibition at 50 uM relative to control; type: functional; method in brief: as §2
Staphylococcus aureus [24] = experiment: Antimicrobial activity against Staphylococcus aureus subsp. aureus str. Newman assessed as growth inhibition at 50 uM relative to control; type: functional; method in brief: as §2

Cc1cc(-c2csc(NC(=O)[C@@H](N)NCC(=O)O)n2)c(C)n1C
inhibition at 100 µM (Escherichia coli [1]): 8% | inhibition at 100 µM (Escherichia coli [2]): 18% | inhibition at 100 µM (Escherichia coli [3]): 13% | logP [4]: 0.9 | inhibition at 100 µM (Staphylococcus aureus [5]): 6% | inhibition at 100 µM (Escherichia coli [6]): 3% | inhibition at 100 µM (Escherichia coli [7]): 57% | inhibition at 50 µM (HepG2 [8]): 19%

CC(C)[C@H](N[C@H](N)C(=O)Nc1csc(-c2ccccc2)n1)C(=O)O
inhibition at 100 µM (Escherichia coli [1]): 2% | inhibition at 100 µM (Escherichia coli [2]): 16% | inhibition at 100 µM (Escherichia coli [3]): 13% | inhibition at 100 µM (Staphylococcus aureus [5]): 5% | inhibition at 100 µM (Escherichia coli [6]): 14% | inhibition at 100 µM (Escherichia coli [7]): 17%

CC(C)[C@H](N[C@H](NC(=O)OC(C)(C)C)C(=O)Nc1csc(-c2ccccc2)n1)C(=O)O
inhibition at 100 µM (Escherichia coli [7]): 21%

Cc1cc(-c2csc(NC(=O)[C@@H](NC(=O)OC(C)(C)C)N[C@@H](Cc3ccc(O)cc3)C(=O)O)n2)c(C)n1C
inhibition at 50 µM (Escherichia coli [9]): 13%

CCCn1c(C)cc(-c2csc(NC(=O)c3ccco3)n2)c1C
inhibition at 25 µM (Escherichia coli [10]): 5% | IC50 [11]: 57 µM | inhibition at 25 µM (Staphylococcus aureus [12]): 6% | IC50 [13]: 65 µM | inhibition at 25 µM (HepG2 [14]): 19% | inhibition at 25 µM (Escherichia coli [15]): 9% | IC50 (Plasmodium falciparum): 5 µM | IC50 [16]: 91 µM | inhibition at 25 µM (Escherichia coli [17]): 30% | inhibition at 25 µM (Escherichia coli [18]): 3%

Nc1nc(=O)n(C2CCCS2)cc1C#CCNS(=O)(=O)C1CC1 (stereo unspecified)
IC50 [11]: > 500 µM | IC50 [13]: > 500 µM | inhibition at 100 µM (Escherichia coli [19]): 6% | IC50 [16]: 1 µM

Cc1cc(-c2csc(NC(=O)[C@@H](N)N[C@@H](CC(C)C)C(=O)O)n2)c(C)n1C
inhibition at 100 µM (Staphylococcus aureus [5]): 52% | inhibition at 100 µM (Escherichia coli [7]): 58%

CCn1c(C)cc(-c2csc(NC(=O)[C@H](NCC(=O)O)NC(=O)OC(C)(C)C)n2)c1C
inhibition at 50 µM (Escherichia coli [9]): 41%

N[C@@H](NCC(=O)O)C(=O)Nc1csc(-c2ccccc2)n1
inhibition at 100 µM (Escherichia coli [1]): 6% | inhibition at 100 µM (Escherichia coli [2]): 19% | inhibition at 100 µM (Escherichia coli [3]): 22% | inhibition at 100 µM (Staphylococcus aureus [5]): 5% | inhibition at 100 µM (Escherichia coli [6]): 15% | inhibition at 100 µM (Escherichia coli [7]): 10% | inhibition at 100 µM (HepG2 [20]): 17%

CCCn1c(C)cc(-c2csc(NC(=O)c3cccs3)n2)c1C
inhibition at 50 µM (Escherichia coli [21]): 19% | IC50 [11]: 35 µM | inhibition at 50 µM (Escherichia coli [22]): 7% | IC50 [13]: 56 µM | inhibition at 50 µM (Escherichia coli [23]): 4% | IC50 (Plasmodium falciparum): 6 µM | inhibition at 50 µM (Staphylococcus aureus [24]): 7% | inhibition at 50 µM (Escherichia coli [9]): 33% | IC50 [16]: 68 µM | inhibition at 50 µM (HepG2 [8]): -3%

Cc1cc(-c2csc(NC(=O)[C@H](NCC(=O)O)NC(=O)OC(C)(C)C)n2)c(C)n1C
inhibition at 100 µM (Escherichia coli [7]): 46%

Cc1cc(-c2csc(NC(=O)[C@@H](NC(=O)OC(C)(C)C)N[C@@H](CC(C)C)C(=O)O)n2)c(C)n1C
inhibition at 50 µM (Escherichia coli [9]): 8%

Cc1cc(-c2csc(NC(=O)[C@@H](N)N[C@@H](Cc3ccc(O)cc3)C(=O)O)n2)c(C)n1C
inhibition at 100 µM (Escherichia coli [7]): 38%

CC(C)C[C@H](N[C@H](NC(=O)OC(C)(C)C)C(=O)Nc1csc(-c2ccccc2)n1)C(=O)O
inhibition at 100 µM (Escherichia coli [7]): 3%

CC(C)(C)OC(=O)N[C@@H](NCC(=O)O)C(=O)Nc1csc(-c2ccccc2)n1
inhibition at 100 µM (Escherichia coli [7]): 34%

Cc1cc(-c2csc(NC(=O)[C@@H](N)N[C@H](C(=O)O)C(C)C)n2)c(C)n1C
inhibition at 100 µM (Escherichia coli [7]): 42%

CCn1c(C)cc(-c2csc(NC(=O)[C@@H](N)NCC(=O)O)n2)c1C
inhibition at 100 µM (Escherichia coli [1]): 65% | inhibition at 100 µM (Escherichia coli [2]): 16% | inhibition at 100 µM (Escherichia coli [3]): 13% | logP [4]: 1.4 | inhibition at 50 µM (Staphylococcus aureus [24]): 14% | inhibition at 100 µM (Escherichia coli [6]): 20% | inhibition at 100 µM (Escherichia coli [7]): 55% | inhibition at 100 µM (HepG2 [20]): 23%

CC(C)C[C@H](N[C@H](N)C(=O)Nc1csc(-c2ccccc2)n1)C(=O)O
inhibition at 100 µM (Escherichia coli [1]): 11% | inhibition at 100 µM (Escherichia coli [2]): 30% | inhibition at 100 µM (Escherichia coli [3]): 18% | inhibition at 100 µM (Staphylococcus aureus [5]): 11% | inhibition at 100 µM (Escherichia coli [6]): 18% | inhibition at 100 µM (Escherichia coli [7]): 32%

Cc1cc(-c2csc(NC(=O)[C@@H](NC(=O)OC(C)(C)C)N[C@H](C(=O)O)C(C)C)n2)c(C)n1C
inhibition at 50 µM (Escherichia coli [9]): 14%
